We go through three molecules from ChEMBL document CHEMBL2202955, “Identification of Potent, Selective, Cell-Active Inhibitors of the Histone Lysine Methyltransferase EZH2” (ACS Med Chem Lett, 2012).

For orientation: IC50 means the point on the concentration scale where inhibition reaches its midpoint. Read a high IC50 as lower potency.

For assay [1], the target named is DNA (cytosine-5)-methyltransferase 3B (Mus musculus, UniProt O88509). Description: Inhibition of mouse DNMT3b1 using lambda DNA as substrate preincubated for 10 mins followed by addition of [3H]SAM and incubated for 60 mins. The gist of the method: (§1)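 Panel of methyltransferases tested for selectivity. […] Values are the mean of at least two independent replicates.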

The target in assay [2] is Protein arginine N-methyltransferase 5 (Homo sapiens, UniProt O14744). Description: Inhibition of PRMT5 using histone H3 as substrate preincubated for 10 mins followed by addition of [3H]SAM and incubated for 60 mins. In a few lines: as §1
Chain of Protein arginine N-methyltransferase 5 (O14744 whole entry): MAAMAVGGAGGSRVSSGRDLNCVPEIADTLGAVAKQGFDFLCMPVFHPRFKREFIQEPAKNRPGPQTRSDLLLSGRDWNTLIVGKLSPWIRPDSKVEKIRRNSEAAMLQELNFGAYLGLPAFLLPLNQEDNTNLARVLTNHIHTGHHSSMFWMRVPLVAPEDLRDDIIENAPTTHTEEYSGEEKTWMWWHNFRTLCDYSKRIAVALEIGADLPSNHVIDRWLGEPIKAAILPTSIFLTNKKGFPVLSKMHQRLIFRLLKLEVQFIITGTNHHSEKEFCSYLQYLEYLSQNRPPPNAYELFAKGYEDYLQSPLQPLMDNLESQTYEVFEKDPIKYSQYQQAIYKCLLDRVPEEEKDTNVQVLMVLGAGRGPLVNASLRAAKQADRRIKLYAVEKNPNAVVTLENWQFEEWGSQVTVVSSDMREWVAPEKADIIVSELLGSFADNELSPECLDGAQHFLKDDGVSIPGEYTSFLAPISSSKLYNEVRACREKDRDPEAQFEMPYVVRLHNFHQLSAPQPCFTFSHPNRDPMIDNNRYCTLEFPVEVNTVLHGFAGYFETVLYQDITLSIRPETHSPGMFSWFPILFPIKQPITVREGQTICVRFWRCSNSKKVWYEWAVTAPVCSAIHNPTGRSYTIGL
Assay [3] concerns the target Protein arginine N-methyltransferase 1 (Homo sapiens, UniProt Q99873). Description: Inhibition of PRMT1 using histone H4 as substrate preincubated for 10 mins followed by addition of [3H]SAM and incubated for 60 mins. In a few lines: as §1
For assay [4], the target named is EZH2/SUZ12/EED/RBBP7/RBBP4. Description: Inhibition of PRC2 complex of FLAG-EZH2, EED, SUZ12, AEBP2 and RbAp48 using histone H3 peptide (21 to 44) as substrate and [3H]SAM after 30 mins. It is filed as protein-complex assay. The conditions noted are these: read-out: Ki(app).
Assay [5] concerns the target DNA (cytosine-5)-methyltransferase 3A (Homo sapiens, UniProt Q9Y6K1). Description: Inhibition of DNMT3a using lambda DNA as substrate preincubated for 10 mins followed by addition of [3H]SAM and incubated for 60 mins. In a few lines:
as §1

Assay [6] has as its target Histone-lysine N-methyltransferase EZH2 (Homo sapiens, UniProt Q15910). Description: Inhibition of EZH2-mediated nuclear H3K27 methylation in human HCC1806 cells after 72 hrs by immunofluorescence analysis. It is filed as cell-based. The gist of the method:
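HCC1806 breast cancer cells were exposed to compound for 72 h. Nuclear H3K27me3 was quantified by an immunofluorescence imaging assay and normalized to total H3. Values are the mean of at least three independent replicates.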

For assay [7], the target named is Histone-lysine N-methyltransferase SUV39H2 (Homo sapiens, UniProt Q9H5I1). Description: Inhibition of SUV39H2 using histone H3 as substrate preincubated for 10 mins followed by addition of [3H]SAM and incubated for 60 mins. The gist of the method:
as §1

Assay [8] deals with DNA (cytosine-5)-methyltransferase 1 (Homo sapiens, UniProt P26358). Description: Inhibition of DNMT1 using polydi-dc as substrate preincubated for 10 mins followed by addition of [3H]SAM and incubated for 60 mins. The gist of the method: as §1
Chain of DNA (cytosine-5)-methyltransferase 1 (P26358 whole entry): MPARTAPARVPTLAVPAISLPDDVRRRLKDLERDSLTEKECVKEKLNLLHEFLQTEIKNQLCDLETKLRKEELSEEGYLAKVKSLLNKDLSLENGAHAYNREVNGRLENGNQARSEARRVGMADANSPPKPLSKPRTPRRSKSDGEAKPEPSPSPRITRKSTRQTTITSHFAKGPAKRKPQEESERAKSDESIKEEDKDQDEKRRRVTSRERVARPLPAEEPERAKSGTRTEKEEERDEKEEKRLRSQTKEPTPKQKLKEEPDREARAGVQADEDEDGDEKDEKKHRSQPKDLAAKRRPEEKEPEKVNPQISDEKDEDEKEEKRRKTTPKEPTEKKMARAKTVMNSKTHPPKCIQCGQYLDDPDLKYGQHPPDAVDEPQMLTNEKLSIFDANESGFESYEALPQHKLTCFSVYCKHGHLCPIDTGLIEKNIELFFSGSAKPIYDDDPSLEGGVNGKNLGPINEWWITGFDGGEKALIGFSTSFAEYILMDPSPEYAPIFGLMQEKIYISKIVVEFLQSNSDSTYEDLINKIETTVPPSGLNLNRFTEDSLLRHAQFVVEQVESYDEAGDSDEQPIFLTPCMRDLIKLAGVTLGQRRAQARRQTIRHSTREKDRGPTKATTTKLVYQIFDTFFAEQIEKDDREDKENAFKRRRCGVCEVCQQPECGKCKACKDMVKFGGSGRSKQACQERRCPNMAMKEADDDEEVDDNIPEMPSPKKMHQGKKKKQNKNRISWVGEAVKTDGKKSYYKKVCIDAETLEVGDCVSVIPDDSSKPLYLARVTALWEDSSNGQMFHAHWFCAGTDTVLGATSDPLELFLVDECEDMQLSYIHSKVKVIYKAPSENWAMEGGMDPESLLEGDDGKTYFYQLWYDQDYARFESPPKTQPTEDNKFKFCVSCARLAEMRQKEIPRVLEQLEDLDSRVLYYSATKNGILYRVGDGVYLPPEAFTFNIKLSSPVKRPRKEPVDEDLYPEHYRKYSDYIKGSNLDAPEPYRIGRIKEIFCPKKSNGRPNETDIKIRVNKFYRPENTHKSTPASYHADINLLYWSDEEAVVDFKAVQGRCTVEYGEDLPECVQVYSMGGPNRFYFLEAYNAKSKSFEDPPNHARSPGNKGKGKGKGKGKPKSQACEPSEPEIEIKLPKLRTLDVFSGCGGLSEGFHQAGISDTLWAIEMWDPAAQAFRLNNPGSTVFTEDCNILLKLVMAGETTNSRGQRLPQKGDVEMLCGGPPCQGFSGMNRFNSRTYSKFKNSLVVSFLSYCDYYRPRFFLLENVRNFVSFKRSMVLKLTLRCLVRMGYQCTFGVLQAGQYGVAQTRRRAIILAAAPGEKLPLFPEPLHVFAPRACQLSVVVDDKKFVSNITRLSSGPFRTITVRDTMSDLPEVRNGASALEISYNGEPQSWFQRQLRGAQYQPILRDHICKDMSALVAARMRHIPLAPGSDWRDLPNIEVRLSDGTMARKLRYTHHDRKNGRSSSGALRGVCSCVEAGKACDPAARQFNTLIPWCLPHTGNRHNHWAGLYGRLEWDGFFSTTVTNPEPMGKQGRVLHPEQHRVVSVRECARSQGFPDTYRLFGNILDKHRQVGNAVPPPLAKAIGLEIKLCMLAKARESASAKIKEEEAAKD
For assay [9], the target named is EZH1/SUZ12/EED/AEBP2/RBBP4 complex. Description: Inhibition of PRC2 complex of EZH1, EED, SUZ12, AEBP2 and RbAp48 using histone H3 peptide (21 to 44) as substrate and [3H]SAM after 1 hr by SPA. It is filed as protein-complex assay. The gist of the method: as §1
Assay [10] has as its target T1, Histone-arginine methyltransferase CARM1 (Homo sapiens, UniProt Q86X55).
T1 sequence (Q86X55 whole entry): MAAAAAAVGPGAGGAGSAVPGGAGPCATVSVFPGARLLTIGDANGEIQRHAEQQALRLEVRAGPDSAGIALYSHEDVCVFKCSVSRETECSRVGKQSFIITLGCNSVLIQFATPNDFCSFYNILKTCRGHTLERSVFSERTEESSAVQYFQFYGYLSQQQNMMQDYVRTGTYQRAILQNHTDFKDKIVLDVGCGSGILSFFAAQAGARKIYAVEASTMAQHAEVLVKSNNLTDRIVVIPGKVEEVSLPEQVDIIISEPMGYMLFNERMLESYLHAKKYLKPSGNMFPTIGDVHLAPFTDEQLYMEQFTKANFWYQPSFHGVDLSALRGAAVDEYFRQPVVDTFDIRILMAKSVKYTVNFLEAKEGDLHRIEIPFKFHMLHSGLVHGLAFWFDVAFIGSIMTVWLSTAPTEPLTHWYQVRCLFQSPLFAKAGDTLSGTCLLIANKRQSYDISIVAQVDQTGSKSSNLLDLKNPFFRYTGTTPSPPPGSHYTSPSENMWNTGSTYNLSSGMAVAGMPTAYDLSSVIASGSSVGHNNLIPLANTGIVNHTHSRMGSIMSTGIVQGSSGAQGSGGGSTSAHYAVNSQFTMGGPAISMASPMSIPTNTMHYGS
Description: Inhibition of PRMT4 using histone H3 as substrate preincubated for 10 mins followed by addition of [3H]SAM and incubated for 60 mins. The gist of the method:
as §1

Assay [11] concerns the target T2, Histone-lysine N-methyltransferase EHMT2 (Homo sapiens, UniProt Q96KQ7).
T2 sequence (Q96KQ7 whole entry): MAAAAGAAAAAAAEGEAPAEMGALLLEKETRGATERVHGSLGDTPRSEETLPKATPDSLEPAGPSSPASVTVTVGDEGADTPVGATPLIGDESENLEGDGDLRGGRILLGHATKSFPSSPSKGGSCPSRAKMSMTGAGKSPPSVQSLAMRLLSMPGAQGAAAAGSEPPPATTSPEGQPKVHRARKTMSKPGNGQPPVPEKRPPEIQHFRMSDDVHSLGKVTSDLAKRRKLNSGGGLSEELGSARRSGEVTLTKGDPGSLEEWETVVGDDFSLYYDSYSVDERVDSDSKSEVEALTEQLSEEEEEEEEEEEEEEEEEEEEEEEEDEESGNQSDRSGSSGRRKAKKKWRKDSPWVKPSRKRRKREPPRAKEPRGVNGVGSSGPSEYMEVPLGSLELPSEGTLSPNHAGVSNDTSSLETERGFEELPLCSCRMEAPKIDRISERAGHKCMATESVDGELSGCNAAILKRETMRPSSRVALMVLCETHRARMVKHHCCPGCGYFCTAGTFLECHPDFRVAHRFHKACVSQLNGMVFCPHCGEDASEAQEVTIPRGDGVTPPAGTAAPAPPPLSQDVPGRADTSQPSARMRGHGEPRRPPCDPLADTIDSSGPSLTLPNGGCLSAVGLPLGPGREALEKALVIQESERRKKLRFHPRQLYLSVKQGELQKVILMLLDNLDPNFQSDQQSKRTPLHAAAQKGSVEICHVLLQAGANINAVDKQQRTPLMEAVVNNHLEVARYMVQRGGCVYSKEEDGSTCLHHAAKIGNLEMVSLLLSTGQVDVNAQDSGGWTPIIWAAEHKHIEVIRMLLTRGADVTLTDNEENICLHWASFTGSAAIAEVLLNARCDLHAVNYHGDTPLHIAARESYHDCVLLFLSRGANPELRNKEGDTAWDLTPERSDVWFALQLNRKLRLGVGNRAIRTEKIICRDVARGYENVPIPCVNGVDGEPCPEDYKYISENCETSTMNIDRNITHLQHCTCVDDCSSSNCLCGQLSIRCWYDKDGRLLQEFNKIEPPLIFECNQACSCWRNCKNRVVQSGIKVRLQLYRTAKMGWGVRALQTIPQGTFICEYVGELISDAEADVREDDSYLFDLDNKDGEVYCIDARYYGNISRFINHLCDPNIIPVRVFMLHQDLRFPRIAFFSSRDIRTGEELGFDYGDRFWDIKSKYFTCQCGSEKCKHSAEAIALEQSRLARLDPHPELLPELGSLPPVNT
Description: Inhibition of G9a using histone H3 as substrate preincubated for 10 mins followed by addition of [3H]SAM and incubated for 60 mins. In a few lines: as §1

A value given as a limit tells only on which side of the number the result lay.

Chain of Protein arginine N-methyltransferase 1 (Q99873 whole entry): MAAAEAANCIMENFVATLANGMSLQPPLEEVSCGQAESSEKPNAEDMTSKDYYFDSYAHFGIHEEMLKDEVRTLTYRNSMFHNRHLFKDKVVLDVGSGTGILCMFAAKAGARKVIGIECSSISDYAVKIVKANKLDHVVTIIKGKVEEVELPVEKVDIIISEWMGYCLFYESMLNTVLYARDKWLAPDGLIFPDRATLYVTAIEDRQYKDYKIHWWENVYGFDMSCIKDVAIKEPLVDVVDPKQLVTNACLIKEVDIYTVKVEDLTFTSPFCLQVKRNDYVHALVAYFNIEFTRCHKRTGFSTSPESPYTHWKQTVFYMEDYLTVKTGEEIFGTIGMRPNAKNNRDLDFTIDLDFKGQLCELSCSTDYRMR
Chain of DNA (cytosine-5)-methyltransferase 3A (Q9Y6K1 whole entry, looked up): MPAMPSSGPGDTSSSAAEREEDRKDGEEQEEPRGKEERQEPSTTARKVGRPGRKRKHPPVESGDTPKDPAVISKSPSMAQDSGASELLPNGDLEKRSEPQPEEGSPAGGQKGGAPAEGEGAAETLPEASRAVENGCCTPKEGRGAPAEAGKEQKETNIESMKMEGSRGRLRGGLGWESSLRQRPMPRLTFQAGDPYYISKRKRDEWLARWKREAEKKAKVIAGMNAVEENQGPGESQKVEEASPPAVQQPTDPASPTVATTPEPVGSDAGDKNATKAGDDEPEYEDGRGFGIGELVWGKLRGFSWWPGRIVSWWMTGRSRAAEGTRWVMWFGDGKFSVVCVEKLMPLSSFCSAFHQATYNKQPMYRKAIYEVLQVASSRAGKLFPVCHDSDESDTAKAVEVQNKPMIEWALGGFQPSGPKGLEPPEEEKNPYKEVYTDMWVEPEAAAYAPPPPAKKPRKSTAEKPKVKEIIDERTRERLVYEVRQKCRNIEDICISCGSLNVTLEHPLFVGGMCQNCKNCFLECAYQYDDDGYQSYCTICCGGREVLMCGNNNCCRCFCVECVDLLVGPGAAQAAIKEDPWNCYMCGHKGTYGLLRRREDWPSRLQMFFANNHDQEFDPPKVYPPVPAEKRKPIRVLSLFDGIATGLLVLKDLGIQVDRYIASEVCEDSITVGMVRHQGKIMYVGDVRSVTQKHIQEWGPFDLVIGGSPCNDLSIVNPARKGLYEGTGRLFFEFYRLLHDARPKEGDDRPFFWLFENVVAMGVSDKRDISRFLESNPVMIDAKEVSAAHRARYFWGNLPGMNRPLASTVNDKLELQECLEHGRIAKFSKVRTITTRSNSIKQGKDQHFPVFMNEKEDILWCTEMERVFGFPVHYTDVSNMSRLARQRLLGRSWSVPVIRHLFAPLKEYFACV
Chain of Histone-lysine N-methyltransferase SUV39H2 (Q9H5I1 whole entry): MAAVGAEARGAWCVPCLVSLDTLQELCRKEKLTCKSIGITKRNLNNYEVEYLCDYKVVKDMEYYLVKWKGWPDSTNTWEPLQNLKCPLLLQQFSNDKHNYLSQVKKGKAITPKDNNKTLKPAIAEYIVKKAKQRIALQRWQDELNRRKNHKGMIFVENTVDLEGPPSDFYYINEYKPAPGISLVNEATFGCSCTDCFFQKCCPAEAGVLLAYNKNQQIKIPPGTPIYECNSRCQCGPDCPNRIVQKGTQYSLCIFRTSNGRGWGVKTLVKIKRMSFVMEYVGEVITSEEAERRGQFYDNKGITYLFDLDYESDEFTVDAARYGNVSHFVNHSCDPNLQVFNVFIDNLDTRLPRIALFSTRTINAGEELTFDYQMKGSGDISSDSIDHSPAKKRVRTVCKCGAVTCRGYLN

On to `Cc1cc(C)c(CNC(=O)c2cc(-c3ccc(N4CCN(C)CC4)nc3)cc3c2cnn3C(C)C)c(=O)[nH]1`, for which the IC50 in assay [1] was more than 100 µM; in [2] it was more than 100 µM; in assay [3], more than 100 µM; in [5], more than 100 µM; in assay [6], 0.324 µM; in [7], more than 100 µM. Besides, the IC50 in assay [8] is more than 100 µM; in assay [9], 2.5 µM; in assay [10], more than 100 µM; in assay [11], more than 100 µM. Further, the Ki in [4] was determined as 0.0079 µM. Also, the inhibition result in assay [6] was “Dose-dependent effect”.
As to `CCCc1cc(C)[nH]c(=O)c1CNC(=O)c1cc(-c2ccnc(N3CCN(C)CC3)c2)cc2c1cnn2C(C)C`, the IC50 in assay [1] was more than 100 µM; in assay [2], more than 100 µM; in [3] it was more than 100 µM; in [5], more than 100 µM; in assay [6], 0.174 µM; in assay [7] it was 123 µM. Moreover, the IC50 is more than 100 µM in assay [8], 0.24 µM in assay [9], 128 µM in assay [10] and more than 100 µM in [11]. Also, the Ki in [4] turned out to be 0.0012 µM.
`CCCc1cc(C)[nH]c(=O)c1CNC(=O)c1cc(-c2ccc(N3CCN(C)CC3)nc2)cc2c1cnn2C(C)C`: the IC50 in assay [1] is more than 100 µM; in [2], more than 100 µM; in assay [3], more than 100 µM; in [5] it was more than 100 µM; in [6] it was 0.079 µM; in assay [7] it was more than 100 µM. In addition, the half-inhibitory concentration (IC50) in assay [8] is 121 µM; in [9] it was 0.1 µM; in [10] it was 116 µM; in assay [11], more than 100 µM. Moreover, the Ki in assay [4] worked out at 0.0006 µM.
